This passage reports IC50, inhibition in vivo and Ratio IC50 results from ChEMBL document CHEMBL4715833, “Design, synthesis, in-vitro, in-vivo and in-silico studies of pyrrolidine-2,5-dione derivatives as multitarget anti-inflammatory agents” (Eur J Med Chem, 2020).

Assay [1] is described as follows: Inhibition of trypsin (unknown origin) using casein as substrate preincubated for 5 mins followed by substrate addition and measured after 20 mins. More on the design: species or system Homo sapiens. In a few lines: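 Trypsin 0.06 mg/ml in 20 mM Tris-HCl pH 7.4 with compound at 31.25–1000 µg/ml, 5 min at 37 °C. 0.8% (w/v) casein added, 20 min further, stopped with 70% perchloric acid. After centrifugation, supernatant absorbance read at 217 nm against buffer blank. % inhibition against control; IC50 from plot; three runs.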

Assay [2] has as its system Mus musculus. As to the kind of experiment: Antiinflammatory activity against carrageenan-induced paw edema in Swiss mouse assessed as inhibition of paw edema at 100 mg/kg administered 30 mins prior to carrageenan challenge and measured after 3 hrs by […]-method (reference value: 11.41 +/- 3.069%). In kind it is functional. As to conditions: time 3.5 hrs. (In general: In the carrageenan paw model, swelling and tenderness develop within hours.)

The subject of assay [3] is Mus musculus. As to the kind of experiment: Antiinflammatory activity against carrageenan-induced paw edema in Swiss mouse assessed as inhibition of paw edema at 100 mg/kg administered 30 mins prior to carrageenan challenge and measured after 1 hr by […]-method (reference value: 7.66 +/- 3.753%). In kind it is functional. The conditions noted are these: 1.5 h, time 90 min.

Assay [4] deals with Mus musculus. As to the kind of experiment: Antiinflammatory activity against carrageenan-induced paw edema in Swiss mouse assessed as inhibition of paw edema at 100 mg/kg administered 30 mins prior to carrageenan challenge and measured after 4 hrs by […]-method (reference value: 14.46 +/- 1.568%). In kind it is functional. As to conditions: time 4.5 hrs.
For assay [5], the system named is Mus musculus. Briefly: Antiinflammatory activity against carrageenan-induced paw edema in Swiss mouse assessed as inhibition of paw edema at 100 mg/kg administered 30 mins prior to carrageenan challenge and measured after 5 hrs by […]-method (reference value: 7.31 +/- 3.204%). In kind it is functional. The conditions noted are these: time 5.5 hrs.

The test system of assay [6] is Mus musculus. Briefly: Antiinflammatory activity against carrageenan-induced paw edema in Swiss mouse assessed as inhibition of paw edema at 100 mg/kg administered 30 mins prior to carrageenan challenge and measured after 2 hrs by […]-method (reference value: 7.39 +/- 2.475%). Format: functional. As to conditions: time 2.5 hrs.
The test system of assay [7] is Mus musculus. As to the kind of experiment: Antiinflammatory activity in leukotriene-induced paw edema in Balb/c mouse assessed as inhibition of paw edema at 25 mg/kg, ip administered 1 hr prior to leukotriene challenge and measured after 3 hrs relative to control. In kind it is functional. In outline:
(§1)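 BALB/c mice of either sex (30–35 g), 8 per group, dosed i.p. with 10% DMSO, reference drug or compound (100 mg/kg). After 1 h, subplantar irritant: PGE2 0.01 µg/ml, bradykinin 20 µg/ml, histamine 0.1 ml of 1 mg/ml, or leukotriene 10 µg/ml.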

In assay [8] the test system is Mus musculus. Briefly: Antiinflammatory activity in PGE2-induced paw edema in Balb/c mouse assessed as inhibition of paw edema at 50 mg/kg, ip administered 1 hr prior to PGE2 challenge and measured up to 5 hrs relative to control. Format: functional. As to conditions: time 2-6 hrs. In a few lines: as §1
Assay [9] concerns the target T1, Prostaglandin G/H synthase 1 (Ovis aries, UniProt P05979).
T1 sequence (P05979 whole entry): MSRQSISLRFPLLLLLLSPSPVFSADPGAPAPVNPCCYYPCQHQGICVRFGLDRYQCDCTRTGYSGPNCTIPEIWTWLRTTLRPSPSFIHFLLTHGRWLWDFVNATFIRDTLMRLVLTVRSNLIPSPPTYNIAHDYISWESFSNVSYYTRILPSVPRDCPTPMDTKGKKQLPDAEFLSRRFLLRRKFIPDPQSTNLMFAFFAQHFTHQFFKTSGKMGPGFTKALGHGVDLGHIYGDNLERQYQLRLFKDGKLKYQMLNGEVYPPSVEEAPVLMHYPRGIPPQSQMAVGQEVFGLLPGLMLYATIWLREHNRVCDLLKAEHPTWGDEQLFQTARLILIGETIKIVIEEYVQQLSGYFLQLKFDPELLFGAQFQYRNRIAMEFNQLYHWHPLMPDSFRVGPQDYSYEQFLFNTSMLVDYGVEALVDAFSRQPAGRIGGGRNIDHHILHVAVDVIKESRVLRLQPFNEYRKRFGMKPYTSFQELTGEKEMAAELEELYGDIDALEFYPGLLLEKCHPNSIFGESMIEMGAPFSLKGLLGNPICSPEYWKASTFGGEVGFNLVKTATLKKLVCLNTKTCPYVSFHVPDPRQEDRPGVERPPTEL
As to the kind of experiment: Inhibition of sheep COX1 using arachidonic acid as substrate preincubated for 5 mins followed by substrate addition and measured after 5 mins by UV-visible spectrophotometric method. In outline:
(§2)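 Enzymes activated for 5 min on ice with cofactor solution of 0.9 mM glutathione, hematin and 0.24 mM TMPD in 0.1 M Tris-HCl pH 8.0; COX-2 at 300 units/ml. Reaction started with 30 mM arachidonic acid stock, run 5 min, absorbance read at 570 nm. IC50 taken from inhibition-vs-concentration plots as means of three determinations. SI = IC50(COX-1)/IC50(COX-2).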

Assay [10] has as its target T2, Polyunsaturated fatty acid 5-lipoxygenase (Homo sapiens, UniProt P09917).
T2 sequence (P09917 whole entry): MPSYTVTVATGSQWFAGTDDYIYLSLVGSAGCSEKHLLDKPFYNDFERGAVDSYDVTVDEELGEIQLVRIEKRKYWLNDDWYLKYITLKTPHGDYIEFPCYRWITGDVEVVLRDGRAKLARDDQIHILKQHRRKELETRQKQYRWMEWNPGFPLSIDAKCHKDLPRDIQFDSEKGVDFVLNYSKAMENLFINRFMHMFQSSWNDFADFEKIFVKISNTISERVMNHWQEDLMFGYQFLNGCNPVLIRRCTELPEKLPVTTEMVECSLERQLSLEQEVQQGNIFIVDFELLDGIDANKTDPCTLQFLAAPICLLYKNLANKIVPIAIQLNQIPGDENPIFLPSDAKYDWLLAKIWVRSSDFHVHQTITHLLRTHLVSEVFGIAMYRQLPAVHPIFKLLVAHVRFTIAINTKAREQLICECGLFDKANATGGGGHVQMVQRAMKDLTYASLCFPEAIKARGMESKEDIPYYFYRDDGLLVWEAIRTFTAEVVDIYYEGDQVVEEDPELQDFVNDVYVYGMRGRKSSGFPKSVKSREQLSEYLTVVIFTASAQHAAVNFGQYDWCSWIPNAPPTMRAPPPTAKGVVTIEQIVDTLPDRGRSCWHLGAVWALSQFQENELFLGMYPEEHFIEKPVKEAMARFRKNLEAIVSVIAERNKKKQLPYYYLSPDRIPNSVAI
Briefly: Inhibition of recombinant human 5LOX expressed in baculovirus infected Sf insect cells using linoleic acid as substrate preincubated for 5 mins followed by substrate addition.

The species entered for another assay is Homo sapiens. Briefly: Selectivity index, ratio of IC50 for sheep COX1 to IC50 for recombinant human COX2 expressed in baculovirus infected Sf21 cells. In a few lines: as §2
A short description of assay [11]: Antiinflammatory activity assessed as inhibition of heat-induced albumin denaturation preincubated for 20 mins followed by heating at 51 degC and measured after 3 mins by UV-vis spectrophotometric method.
In assay [12] the test system is Mus musculus. As to the kind of experiment: Antiinflammatory activity in histamine-induced paw edema in Balb/c mouse assessed as inhibition of paw edema at 1 mg/kg, ip administered 1 hr prior to histamine challenge and measured after 1 hr relative to control. In kind it is functional. The conditions noted are these: time 2 hrs. In outline: as §1

Structures can show the parent of a compound that is named as a salt.

For `O=C(O)Cc1ccccc1Nc1c(Cl)cccc1Cl` [DICLOFENAC], the IC50 (commonly the concentration at which inhibition is half-maximal) in [1] was found to be 42.7 µM.
With `CC(=O)Oc1ccccc1C(=O)O` [ASPIRIN], the inhibition in vivo (in general, how much of the control response was suppressed) at 100 mg/kg was found to be 53.3% in the assay with Mus musculus [2]; 47.5% in the assay with Mus musculus [3]; 56.9% in the assay with Mus musculus [4]; 57.6% with Mus musculus [5]; 54.6% in the assay with Mus musculus [6]. Further, the inhibition in vivo at 25 mg/kg in the assay with Mus musculus [7] was determined as 77.4%.
`Cc1ccc(-c2cc(C(F)(F)F)nn2-c2ccc(S(N)(=O)=O)cc2)cc1` [CELECOXIB]: the inhibition in vivo at 50 mg/kg with Mus musculus [8] worked out at 65.9%.
In the case of `CC1CCC(=O)C(C2CC(=O)N(Cc3ccccc3)C2=O)C1` (centres undefined), the values for the IC50 in assay [9], in assay [1] and in assay [10] were 51.5 µM, 63.5 µM and 56.2 µM, respectively. In the assay listed under Homo sapiens, the Ratio IC50 is 2.35.
As for `O=C1CCCC1C1CC(=O)N(c2ccccc2)C1=O` (centres undefined), the IC50 in [11] was 97.2 µM; in assay [9] it was 30.3 µM; in assay [1] it was 85.5 µM; in assay [10], 98.5 µM. The Ratio IC50 in the assay filed under Homo sapiens amounted to 0.58.
As to `COc1ccc(C(=O)CC2CC(=O)N(c3ccc(S(N)(=O)=O)cc3)C2=O)cc1` (centres undefined), the concentration for half-maximal inhibition (IC50) in assay [11] worked out at 24.9 µM; in assay [9], 39.2 µM; in assay [1], 14.9 µM; in [10], 4.74 µM. Further, the Ratio IC50 in the assay listed under Homo sapiens is 18.7.
On to `NS(=O)(=O)c1ccc(N2C(=O)CC(CC(=O)c3ccccc3)C2=O)cc1` (centres undefined), for which the IC50 amounted to 48.7 µM in [9], 45.6 µM in assay [1] and 5.29 µM in [10]. Further, in the assay filed under Homo sapiens, the Ratio IC50 was 11.5.
`NS(=O)(=O)c1ccc(N2C(=O)CC(C3CCCCC3=O)C2=O)cc1` (centres undefined): the half-maximal inhibitory concentration (IC50) in [9] came out at 43.4 µM; in assay [10] it was 21.3 µM. For the same compound, the Ratio IC50 in the assay filed under Homo sapiens turned out to be 2.04.
Consider `CC1CCC(=O)C(C2CC(=O)N(c3ccccc3)C2=O)C1` (centres undefined), for which the half-maximal inhibitory concentration (IC50) was 53 µM in [9], 77.1 µM in [1] and 69.2 µM in [10]. For the same compound, the Ratio IC50 in the assay filed under Homo sapiens turned out to be 0.93.
As to `CC(=O)CC1CC(=O)N(c2ccccc2)C1=O` (centres undefined), the IC50 was determined as 33.3 µM in [9], 151 µM in assay [1] and 62.4 µM in assay [10]. The Ratio IC50 in the assay listed under Homo sapiens turned out to be 0.52.
Take `CN(C)CCC(c1ccc(Cl)cc1)c1ccccn1` (centres undefined) [CHLORPHENIRAMINE MALEATE]: the inhibition in vivo at 1 mg/kg in the assay with Mus musculus [12] stood at 71.8%.
As to `O=C1CCCCC1C1CC(=O)N(c2ccccc2)C1=O` (centres undefined), the IC50 in assay [9] was found to be 65.6 µM; in assay [1] it was 66.3 µM; in [10], 78.3 µM. Further, in the assay listed under Homo sapiens, the Ratio IC50 turned out to be 1.45.
In the case of `O=C1CCCCC1C1CC(=O)N(c2ccc(Br)cc2)C1=O` (centres undefined), the half-maximal inhibitory concentration (IC50) was determined as 186 µM in assay [9], 99.9 µM in assay [1] and 130 µM in assay [10]. The Ratio IC50 in the assay filed under Homo sapiens stood at 1.64.
With `NS(=O)(=O)c1ccc(N2C(=O)CC(C3CCCCCC3=O)C2=O)cc1` (centres undefined), the figures for the half-maximal inhibitory concentration (IC50) in assay [9] and in [10] were 49.1 µM and 16.1 µM, respectively. In addition, the Ratio IC50 in the assay listed under Homo sapiens is 2.36.
As for `O=C1CCCCCC1C1CC(=O)N(c2ccccc2)C1=O` (centres undefined), the IC50 in assay [9] was determined as 65.6 µM; in assay [1], 63.1 µM; in [10], 18.4 µM. The Ratio IC50 in the assay listed under Homo sapiens came out at 1.66.
Turning to `CC(=O)C(C)(C)C1CC(=O)N(c2ccccc2)C1=O` (centres undefined), the half-maximal inhibitory concentration (IC50) in assay [9] amounted to 39.3 µM; in assay [1], 88.7 µM; in [10] it was 53.4 µM. In addition, in the assay listed under Homo sapiens, the Ratio IC50 was determined as 0.73.
Regarding `NS(=O)(=O)c1ccc(N2C(=O)CC(CC(=O)c3ccccn3)C2=O)cc1` (centres undefined), the half-inhibitory concentration (IC50) in assay [9] is 43.7 µM; in assay [1] it was 13.4 µM; in [10], 0.81 µM. Further, the Ratio IC50 in the assay listed under Homo sapiens was 4.88.
For `NS(=O)(=O)c1ccc(N2C(=O)CC(CC(=O)c3ccc(Cl)cc3)C2=O)cc1` (centres undefined), the IC50 in [9] came out at 68.8 µM; in [1], 21.5 µM; in [10] it was 12.6 µM. Besides, the Ratio IC50 in the assay filed under Homo sapiens came out at 10.9.
In the case of `O=C1CCOCC1C1CC(=O)N(c2ccccc2)C1=O` (centres undefined), the IC50 was determined as 48.9 µM in assay [9], 117 µM in assay [1] and 26.8 µM in [10]. Also, in the assay listed under Homo sapiens, the Ratio IC50 was determined as 0.86.
